From PubChem
SENP8 block-1: SENP8 protease inhibitors, primary screen, biochemical, luminescence. Sentrin-specific protease 8 (Homo sapiens), Q96LD8. purified SENP8, Z-RLRGG-aminoluciferin cleavage. inhibition, % at 10 µM. actives 1.2% (n = 330,000). AID 2540, 2010; in the data active means inhibition above about 50%
UBC13 inh: UBC13 polyubiquitin chain formation inhibitors, primary screen, biochemical, TR-FRET, uHTS; Ubiquitin-conjugating enzyme E2 N (Homo sapiens), P61088; inhibition, % at 20 µM; actives 0.47% (n = 330,000); in the data active means inhibition above about 45%, passing the limit was not always enough
Target sequence (P61088 whole entry, looked up): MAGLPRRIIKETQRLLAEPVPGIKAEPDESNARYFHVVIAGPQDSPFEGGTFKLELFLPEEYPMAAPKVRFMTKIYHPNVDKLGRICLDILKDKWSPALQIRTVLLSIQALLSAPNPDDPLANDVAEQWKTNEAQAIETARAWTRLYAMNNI
SENP8 block-2: human SENP8 protease inhibitors, primary screen, biochemical, fluorescence, Nedd8 protein substrate, uHTS | inhibition, % at 20 µM | actives 0.64% (n = 360,000) | AID 602440, 2012 | recombinant SENP8; in the data active means inhibition mostly above about 40%, no sharp cut-off; inactive means mostly below about 27%
SENP6 inh: SENP6 protease inhibitors, primary screen, biochemical, luminescence, uHTS; Sentrin-specific protease 6 (Homo sapiens), Q9GZR1; Recombinant SENP6 catalytic domain, aminoluciferin luminescence; inhibition, % at 10 µM; actives 1.8% (n = 330,000);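 active means inhibition above about 50% at the single tested dose, limit read from the data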;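 further: plate controls were DMSO wells with enzyme for no effect and DMSO wells lacking enzyme for full effect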
Target sequence (Q9GZR1 628-1112 limits assumed): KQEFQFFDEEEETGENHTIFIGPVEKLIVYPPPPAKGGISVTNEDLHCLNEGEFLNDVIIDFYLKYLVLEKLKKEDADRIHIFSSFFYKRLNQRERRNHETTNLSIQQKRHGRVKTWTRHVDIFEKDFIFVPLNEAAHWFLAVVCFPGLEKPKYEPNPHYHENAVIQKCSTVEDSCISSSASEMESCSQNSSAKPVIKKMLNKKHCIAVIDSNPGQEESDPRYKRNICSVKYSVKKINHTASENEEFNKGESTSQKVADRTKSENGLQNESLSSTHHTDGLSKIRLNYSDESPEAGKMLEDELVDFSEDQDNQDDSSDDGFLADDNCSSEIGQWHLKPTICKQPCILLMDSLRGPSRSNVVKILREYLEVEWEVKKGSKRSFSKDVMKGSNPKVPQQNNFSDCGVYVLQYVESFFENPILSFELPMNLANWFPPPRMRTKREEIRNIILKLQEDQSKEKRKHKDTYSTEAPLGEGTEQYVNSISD
Apaf-1 inh: inhibitors of human Apaf-1 apoptosome, primary screen, biochemical, DEVD-Rh110 fluorescence, uHTS. Apoptotic protease-activating factor 1 (Homo sapiens), O14727. reconstituted apoptosome caspase-3 activity. inhibition, % at 20 µM. actives 0.71% (n = 330,000); active means inhibition of at least 40% at 20 µM;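 further: plate controls were DMSO wells for no effect and DEVD-CHO caspase inhibitor wells for full effect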
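Material: cell-free apoptosome with Apaf-1, procaspase-3 and caspase-9; Buffer or medium: Hepes pH 7.5 with detergent and BSA; Reagent: cytochrome c trigger plus (Z-DEVD)2-Rh110 caspase-3 substrate; Times: compound with Apaf-1, dATP, procaspase-3 30 min, then 50 min reaction, room temperature; Technique: Rh110 fluorescence intensity.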
SENP7 block: SENP7 protease inhibitors, primary screen, biochemical, luminescence, uHTS; AID 434973, 2010; actives 1.5% (n = 330,000); Sentrin-specific protease 7 (Homo sapiens), Q9BQF6; recombinant SENP7, Z-RLRGG-aminoluciferin luminescence, 40 min; inhibition, % at 5 µM;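 active means inhibition above about 50% at the single test dose, limit read from the data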;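 further: plate controls were DMSO with enzyme for no effect and no enzyme buffer wells for full effect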
* = called active by the depositor. Hits are enriched below; roughly 3% of the tested compounds scored in any of these assays.

`COc1ccc(CN2CCCC2C(=O)Nc2ccc(OC)c(OC)c2)cc1OC` (stereo not given) gave SENP8 block-1 -3.1, UBC13 inh -3.1, SENP8 block-2 -4.3, SENP6 inh -18.9, Apaf-1 inh -4.2 and SENP7 block 64.4*.
COc1ccccc1NC(=O)Cc1cccc2ccccc12 was read as SENP8 block-1 1.8, UBC13 inh -4.9, SENP8 block-2 6.0, SENP6 inh -34.6, Apaf-1 inh 11.8 and SENP7 block 12.2.
For Cc1nc(-c2ccccc2)sc1-c1ccn[nH]1 the results were SENP8 block-1 47.5, UBC13 inh 0.6, SENP8 block-2 -391.1, SENP6 inh 61.1*, Apaf-1 inh 13.2 and SENP7 block 56.4*.
Screening CC1=NN(c2ccccc2)C(=O)/C1=C/c1c(O)n(-c2ccc(F)cc2)[nH]c1=O returned SENP8 block-1 31.1, UBC13 inh -26.1, SENP8 block-2 30.9, SENP6 inh 57.5*, Apaf-1 inh 20.6 and SENP7 block -2.4.
Screening COc1cccc(NC(=S)Nc2cccc3ccccc23)c1 returned SENP8 block-1 87.9*, UBC13 inh -36.9, SENP8 block-2 -424.8, SENP6 inh 88.8*, Apaf-1 inh 93.8* and SENP7 block 42.1.
`COC1=CC(=O)C(OC)=C(OC)C1=O` gave SENP8 block-2 40.9*.
Screening N#Cc1ccsc1NC(=O)COC(=O)c1ccc(NC(N)=O)cc1 returned SENP8 block-1 73.3*, UBC13 inh -7.3, SENP8 block-2 -1.9, SENP6 inh 49.9, Apaf-1 inh -6.7 and SENP7 block 68.8*.
`NC(=Nc1c([N+](=O)[O-])cnc2ccccc12)N1CCOCC1` gave SENP8 block-2 20.6.
O=C1OC(=O)c2cc([N+](=O)[O-])ccc21 was read as SENP8 block-1 3.3, UBC13 inh 5.3, SENP8 block-2 16.0, SENP6 inh 4.1, Apaf-1 inh 3.8 and SENP7 block 10.4.
For CCOC(=O)C1(Cc2ccccc2)C(=O)Nc2ccccc21 (stereo not given) the results were SENP8 block-1 4.8, UBC13 inh -12.1, SENP8 block-2 15.1, SENP6 inh -14.9, Apaf-1 inh -0.8 and SENP7 block -4.9.
For CC(C)C[C@H]1CN([C@@H](Cc2ccc(O)cc2)CN2CCC[C@H]2CN2C(=O)C(=O)NC[C@@H]2Cc2ccccc2)C(=O)C(=O)N1CC1CCCCCC1 the results were SENP8 block-2 11.2.
`N#CCCN(C(=O)COC(=O)CNC(=O)C12CC3CC(CC(C3)C1)C2)c1ccccc1` gave SENP8 block-1 4.2, UBC13 inh -0.6, SENP8 block-2 6.6, SENP6 inh -8.0, Apaf-1 inh 37.4 and SENP7 block 1.0.
For CCOc1ccccc1C(=O)Nc1nnc(SCC(=O)N2CCCC2)s1 the results were SENP8 block-2 -96.2.
Screening O=C(N/N=C/c1ccc(O)c(O)c1O)/C(=C/c1ccc([N+](=O)[O-])cc1)NC(=O)c1ccccc1 returned SENP8 block-1 0.3, UBC13 inh -12.9, SENP8 block-2 71.9*, SENP6 inh 17.7, Apaf-1 inh 36.4 and SENP7 block 2.2.
CN1/C(=C/C=C/c2n(C)c3cc([N+](=O)[O-])c([N+](=O)[O-])cc3[n+]2C)C(C)(C)c2ccccc21 was read as SENP8 block-2 60.1*.
Screening CCNc1nc(NC(C)(C)C)nc(N2CCCC2)n1 returned SENP8 block-1 -0.4, UBC13 inh -0.6, SENP8 block-2 28.4, SENP6 inh -29.1, Apaf-1 inh 12.4 and SENP7 block 5.9.
For O=C(Nc1ccccc1)NN1CC(=O)N(c2ccc(Cl)cc2)CC1=O the results were SENP8 block-1 1.0, UBC13 inh 5.4, SENP8 block-2 8.0, SENP6 inh 1.3, Apaf-1 inh -13.4 and SENP7 block 2.7.
CCN(CC)c1ccc(/C=C(\C#N)C(=O)c2ccc(Br)cc2)cc1 was read as SENP8 block-2 50.2*.
Screening Clc1ccc2[nH]c(-c3ccccc3)cc2c1 returned SENP8 block-1 62.3*, UBC13 inh -1.2, SENP8 block-2 -372.3, SENP6 inh 69.9*, Apaf-1 inh 7.9 and SENP7 block 60.2*.
Screening Cc1cccnc1C(NC(=O)C1CCN(Cc2ccc(Oc3ccccc3)cc2)CC1)c1ccc(F)cc1 (stereo not given) returned SENP8 block-2 11.5.
FC(F)c1nc2ccccc2[nH]1 was read as SENP8 block-1 1.1, UBC13 inh 1.7, SENP8 block-2 9.1, SENP6 inh 11.2, Apaf-1 inh -5.6 and SENP7 block 0.0.
Cc1cc(C)nc(NC(=O)/C=C/c2ccccc2Cl)c1 was read as SENP8 block-1 -4.1, UBC13 inh 0.1, SENP8 block-2 3.4, SENP6 inh 82.7*, Apaf-1 inh 6.2 and SENP7 block 81.5*.
`O=S(=O)(Nc1ccc(-c2nc3cccnc3s2)cc1)c1cc(F)ccc1F` gave SENP8 block-1 24.1, UBC13 inh 0.1, SENP8 block-2 -443.0, SENP6 inh 58.8*, Apaf-1 inh 4.1 and SENP7 block -2.6.
Cc1cc(NC(=O)c2cc3cccc([N+](=O)[O-])c3[nH]2)ccc1F was read as SENP8 block-1 61.4*, UBC13 inh -5.5, SENP8 block-2 12.3, SENP6 inh 72.9*, Apaf-1 inh 0.9 and SENP7 block 77.1*.
Cc1cc(=O)n2nc(N3CCCC(C(=O)Nc4cccc(C)c4C)C3)sc2n1 (stereo not given) was read as SENP8 block-2 -0.8.
For Cc1ccc(O)c(NC(=O)c2ccc3c(c2)C(=O)N(CC(C)C)C3=O)c1 the results were SENP8 block-1 0.9, UBC13 inh -8.9, SENP8 block-2 16.6, SENP6 inh -2.8, Apaf-1 inh -0.1 and SENP7 block 32.3.
For Oc1ccc(Br)cc1/C=N/N1CCCCC1 the results were SENP8 block-1 84.5*, UBC13 inh 8.4, SENP8 block-2 14.6, SENP6 inh 94.3*, Apaf-1 inh 3.0 and SENP7 block 53.3*.
`CC1=NN(c2ccccc2)C(=O)/C1=C\c1c(C)[nH]n(-c2ccccc2)c1=O` gave SENP8 block-1 3.1, UBC13 inh -57.5, SENP8 block-2 42.1*, SENP6 inh 2.0, Apaf-1 inh 22.7 and SENP7 block 6.8.
Screening Cc1ccc(Nc2nc3ccccc3s2)cc1 returned SENP8 block-1 72.4*, UBC13 inh -0.5, SENP8 block-2 9.2, SENP6 inh 82.3*, Apaf-1 inh 8.7 and SENP7 block 87.4*.
